Measured values from ChEMBL document CHEMBL1955832, “Facile synthesis, characterization and pharmacological activities of 3,6-disubstituted 1,2,4-triazolo[3,4-b][1,3,4]thiadiazoles and 5,6-dihydro-3,6-disubstituted-1,2,4-triazolo[3,4-b][1,3,4]thiadiazoles” (2012).
In brackets after ≈: the same amount, converted by molar mass. Activity calls are given as the source filed them. No cut-off for these calls is given here.

Tests used:
Klebsiella pneumoniae [1] = experiment: Antibacterial activity against recultured Klebsiella pneumoniae at MIC after 3 to 4 days by disc diffusion method; assay type: functional
How it was run: (§1)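 Agar well diffusion: seeded agar plates dried 1 h at 37 °C, wells punched and filled with test compound at MIC level in DMSO; DMSO solvent control. Plates in triplicate, kept at 37 °C for 3–4 days; zone of inhibition read.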

Pseudomonas aeruginosa [2] = experiment: Antibacterial activity against Pseudomonas aeruginosa ATTC 27853 at MIC after 3 to 4 days by disc diffusion method; assay type: functional; how it was run: as §1
Aspergillus fumigatus [3] = experiment: Antifungal activity against Aspergillus fumigatus NCIM 902 by serial plate dilution method; assay type: functional
Aspergillus flavus [4] = experiment: Antifungal activity against Aspergillus flavus NCIM 524 by serial plate dilution method; assay type: functional
[5] = system: Trichophyton mentagrophytes; experiment: Antifungal activity against recultured Trichophyton mentagrophytes at MIC after 3 to 4 days; assay type: functional
Klebsiella pneumoniae [6] = experiment: Antibacterial activity against recultured Klebsiella pneumoniae after 16 to 18 hrs by serial dilution method; assay type: functional
How it was run: (§2)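 Serial drug dilutions in Mueller-Hinton broth adjusted to pH 5.0 with phosphate buffer, inoculated with standardized bacterial suspension, incubated 16–18 h at 37 °C; MIC taken as lowest concentration without conspicuous growth.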

Escherichia coli [7] = experiment: Antibacterial activity against Escherichia coli ATTC 25922 after 16 to 18 hrs by serial dilution method; assay type: functional; how it was run: as §2
Talaromyces marneffei [8] = experiment: Antifungal activity against recultured Penicillium marneffei at MIC after 3 to 4 days; assay type: functional
Staphylococcus aureus [9] = experiment: Antibacterial activity against Staphylococcus aureus ATTC 25923 after 16 to 18 hrs by serial dilution method; assay type: functional; how it was run: as §2
Aspergillus flavus [10] = experiment: Antifungal activity against Aspergillus flavus NCIM 524 at MIC after 3 to 4 days; assay type: functional
Mus musculus [11] = experiment: Analgesic activity Wistar albino mouse assessed as tail withdrawal latency time at 100 mg/kg, po administered by intragastric tube after 180 mins (reference value: 1.363 +/- 0.1297 sec); assay type: functional
Aspergillus fumigatus [12] = experiment: Antifungal activity against Aspergillus fumigatus NCIM 902 at MIC after 3 to 4 days; assay type: functional
Mus musculus [13] = experiment: Analgesic activity Wistar albino mouse assessed as tail withdrawal latency time at 100 mg/kg, po administered by intragastric tube after 120 mins (reference value: 1.363 +/- 0.1297 sec); assay type: functional
Pseudomonas aeruginosa [14] = experiment: Antibacterial activity against Pseudomonas aeruginosa ATTC 27853 after 16 to 18 hrs by serial dilution method; assay type: functional; how it was run: as §2
Mus musculus [15] = experiment: Analgesic activity Wistar albino mouse assessed as tail withdrawal latency time at 100 mg/kg, po administered by intragastric tube after 60 mins (reference value: 1.363 +/- 0.1297 sec); assay type: functional
[16] = system: Trichophyton mentagrophytes; experiment: Antifungal activity against recultured Trichophyton mentagrophytes by serial plate dilution method; assay type: functional
Escherichia coli [17] = experiment: Antibacterial activity against Escherichia coli ATTC 25922 at MIC after 3 to 4 days by disc diffusion method; assay type: functional; how it was run: as §1
Talaromyces marneffei [18] = experiment: Antifungal activity against recultured Penicillium marneffei by serial plate dilution method; assay type: functional
Staphylococcus aureus [19] = experiment: Antibacterial activity against Staphylococcus aureus ATTC 25923 at MIC after 3 to 4 days by disc diffusion method; assay type: functional; how it was run: as §1
Rattus norvegicus = experiment: Antiinflammatory activity rat assessed as reduction of carrageenan-induced paw oedema at 100 mg/kg, po administered 30 mins before carrageenan challenge measured after 60 to 180 mins; assay type: functional, organism-based; set-up: dose 100 mg/kg
How it was run: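 Rats randomly assigned, 100 mg/kg orally as suspension in 1% carboxymethyl cellulose, 30 min before carrageenan injected into right hind paw. Paw thickness measured with vernier callipers at 60, 120 and 180 min. Diclofenac reference; mean ± SEM, n = 6, vs vehicle control.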

Row | SMILES | diameter of the inhibition zone (DIZ) (Klebsiella pneumoniae [1]) [mm] | diameter of the inhibition zone (DIZ) (Pseudomonas aeruginosa [2]) [mm] | MIC (Aspergillus fumigatus [3]) [µM] | MIC (Aspergillus flavus [4]) [µM] | diameter of the inhibition zone (DIZ) [5] [mm] | MIC (Klebsiella pneumoniae [6]) [µM] | MIC (Escherichia coli [7]) [µM] | diameter of the inhibition zone (DIZ) (Talaromyces marneffei [8]) [mm] | MIC (Staphylococcus aureus [9]) [µM] | diameter of the inhibition zone (DIZ) (Aspergillus flavus [10]) [mm] | Time (Mus musculus [11]) [s] | diameter of the inhibition zone (DIZ) (Aspergillus fumigatus [12]) [mm] | Time (Mus musculus [13]) [s] | MIC (Pseudomonas aeruginosa [14]) [µM] | Time (Mus musculus [15]) [s] | MIC [16] [µM] | diameter of the inhibition zone (DIZ) (Escherichia coli [17]) [mm] | MIC (Talaromyces marneffei [18]) [µM] | diameter of the inhibition zone (DIZ) (Staphylococcus aureus [19]) [mm] | Activity (Rattus norvegicus)
1 | COc1ccc(Br)c(-c2nnc3sc(-c4ccc(C)cc4O)nn23)c1 | 16 | 16 | 15 (≈ 6.25 µg/mL) | 15 (≈ 6.25 µg/mL) | 16 | 15 (≈ 6.25 µg/mL) | 15 (≈ 6.25 µg/mL) | 11 | 29.9 (≈ 12.5 µg/mL) | 16 | 3.121 | 16 | 3.321 | 15 (≈ 6.25 µg/mL) | 2.388 | 15 (≈ 6.25 µg/mL) | 16 | 29.9 (≈ 12.5 µg/mL) | 11 | Active
2 | COc1ccc(Br)c(-c2nnc3sc(-c4ccc(C)cc4)nn23)c1 | 16 | 11 | 31.1 (≈ 12.5 µg/mL) | 31.1 (≈ 12.5 µg/mL) | 16 | 15.8 (≈ 6.32 µg/mL) | 15.8 (≈ 6.32 µg/mL) | 11 | 15.8 (≈ 6.32 µg/mL) | 11 | 2.47 | 11 | 2.681 | 31.1 (≈ 12.5 µg/mL) | 2.384 | 15.8 (≈ 6.32 µg/mL) | 16 | 31.1 (≈ 12.5 µg/mL) | 16 | Active
3 | COc1ccc(Br)c(-c2nnc3n2NC(c2ccc(-c4ccccc4)cc2)S3)c1 (configuration not stated) | 16 | 11 | 26.9 (≈ 12.5 µg/mL) | 13.4 (≈ 6.25 µg/mL) | 11 | 13.4 (≈ 6.25 µg/mL) | 26.9 (≈ 12.5 µg/mL) | 11 | 26.9 (≈ 12.5 µg/mL) | 16 | 2.455 | 11 | 2.067 | 26.9 (≈ 12.5 µg/mL) | 2.102 | 26.9 (≈ 12.5 µg/mL) | 11 | 26.9 (≈ 12.5 µg/mL) | 11 | –
4 | COc1ccc(Br)c(-c2nnc3sc(-c4ccc(I)cc4I)nn23)c1 | 11 | 11 | 19.6 (≈ 12.5 µg/mL) | 19.6 (≈ 12.5 µg/mL) | 11 | 19.6 (≈ 12.5 µg/mL) | 19.6 (≈ 12.5 µg/mL) | 11 | 19.6 (≈ 12.5 µg/mL) | 11 | 2.225 | 11 | 2.088 | 19.6 (≈ 12.5 µg/mL) | 2.038 | 19.6 (≈ 12.5 µg/mL) | 11 | 19.6 (≈ 12.5 µg/mL) | 11 | –
5 | CC1(C)S[C@@H]2[C@H](NC(=O)[C@H](N)c3ccccc3)C(=O)N2[C@H]1C(=O)O [AMPICILLIN] | 23 | 25 | – | – | – | 17.9 (≈ 6.25 µg/mL) | 17.9 (≈ 6.25 µg/mL) | – | 4.46 (≈ 1.56 µg/mL) | – | – | – | – | 17.9 (≈ 6.25 µg/mL) | – | – | 30 | – | 22 | –
6 | CC(C)=CCN1CC[C@]2(C)c3cc(O)ccc3C[C@H]1[C@H]2C [(+)-PENTAZOCINE] | – | – | – | – | – | – | – | – | – | – | 7.025 | – | 6.863 | – | 7.075 | – | – | – | – | –
7 | CCC(C)n1ncn(-c2ccc(N3CCN(c4ccc(OCC5COC(Cn6cncn6)(c6ccc(Cl)cc6Cl)O5)cc4)CC3)cc2)c1=O (configuration not stated) [ITRACONAZOLE] | – | – | 8.86 (≈ 6.25 µg/mL) | 8.86 (≈ 6.25 µg/mL) | 30 | – | – | 22 | – | 25 | – | 23 | – | – | – | 8.86 (≈ 6.25 µg/mL) | – | 2.21 (≈ 1.56 µg/mL) | – | –
